Data from ChEMBL document CHEMBL1944509, “Methyl-monofluorination of ibuprofen selectively increases its inhibitory activity toward cyclooxygenase-1 leading to enhanced analgesic activity and reduced gastric damage in vivo” (Bioorg Med Chem Lett, 2011).
Calls of active or inactive are those of the source. The rule behind the calls is not given here.

Experiments:
[1] = Drug level in ICR mouse brain at 5 mg/kg, iv after 0.5 hrs by HPLC/MS/MS analysis; assay type: ADME, organism-based; parameters: dose 5 mg/kg, route intravenous; conditions: read-out: Drug uptake
[2] = Cmax in ICR mouse at 5 mg/kg, iv; assay type: ADME, organism-based; parameters: dose 5 mg/kg, route intravenous; conditions: in vivo
Outline: (§1)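 ICR mice given drug intravenously at 5 mg/kg or orally at 10 mg/kg. Parameters are taken from the plasma concentration–time profile: AUC(0–t), AUC(0–∞), MRT, Cmax and bioavailability.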

[3] = Drug level in ICR mouse brain at 5 mg/kg, iv after 2 hrs by HPLC/MS/MS analysis; assay type: ADME, organism-based; parameters: dose 5 mg/kg, route intravenous; conditions: read-out: Drug uptake
[4] = Tmax in ICR mouse at 5 mg/kg, iv; assay type: ADME, organism-based; parameters: dose 5 mg/kg, route intravenous; conditions: in vivo
[5] = Cmax in ICR mouse at 10 mg/kg, po; assay type: ADME, organism-based; parameters: dose 10 mg/kg, route oral; conditions: in vivo; outline: as §1
[6] = Oral bioavailability ICR mouse at 10 mg/kg; assay type: ADME, organism-based; conditions: in vivo; outline: as §1
[7] = Drug level in ICR mouse brain at 5 mg/kg, iv after 0.083 hrs by HPLC/MS/MS analysis; assay type: ADME, organism-based; parameters: dose 5 mg/kg, route intravenous; conditions: read-out: Drug uptake
[8] = Plasma concentration in ICR mouse at 10 mg/kg, po after 8 hrs by HPLC/MS/MS analysis; assay type: ADME, organism-based; parameters: dose 10 mg/kg, route oral
[9] = test system: Nucleic Acid; assay: Ratio of drug level in brain to plasma in ICR mouse at 5 mg/kg, iv after 0.25 hrs by HPLC/MS/MS analysis; assay type: ADME, organism-based; parameters: dose 5 mg/kg, route intravenous
[10] = Plasma concentration in ICR mouse at 5 mg/kg, iv after 4 hrs by HPLC/MS/MS analysis; assay type: ADME, organism-based; parameters: dose 5 mg/kg, route intravenous
[11] = test system: Nucleic Acid; assay: Ratio of drug level in brain to plasma in ICR mouse at 10 mg/kg, po after 1 hr by HPLC/MS/MS analysis; assay type: ADME, organism-based; parameters: dose 10 mg/kg, route oral
[12] = AUC (0 to infinity) in ICR mouse at 10 mg/kg, po; assay type: ADME, organism-based; parameters: time infinity, dose 10 mg/kg, route oral; conditions: plasma; outline: as §1
[13] = Plasma concentration in ICR mouse at 10 mg/kg, po after 0.5 hrs by HPLC/MS/MS analysis; assay type: ADME, organism-based; parameters: dose 10 mg/kg, route oral
[14] = Plasma concentration in ICR mouse at 5 mg/kg, iv after 0.083 hrs by HPLC/MS/MS analysis; assay type: ADME, organism-based; parameters: dose 5 mg/kg, route intravenous
[15] = Plasma concentration in ICR mouse at 10 mg/kg, po after 0.083 hrs by HPLC/MS/MS analysis; assay type: ADME, organism-based; parameters: dose 10 mg/kg, route oral
[16] = Plasma concentration in ICR mouse at 10 mg/kg, po after 0.25 hrs by HPLC/MS/MS analysis; assay type: ADME, organism-based; parameters: dose 10 mg/kg, route oral
[17] = test system: Rattus norvegicus; assay: Antiinflammatory activity in Wistar albino rat assessed as inhibition of carrageenan-induced paw edema at 30 mg/kg intragastrically administered 1 hr before carrageenan challenge measured after 1 to 24 hrs post carrageenan challenge by plethysmometer; assay type: functional, organism-based
Outline: (§2)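 Male Wistar albino rats, 140–160 g, eight per group, dosed i.g. as a suspension in 0.5% CMC; controls get 0.5% CMC only. 1 h later, 0.1 ml of 0.1% carrageenan in 0.9% NaCl is injected into the sub-plantar region of the right hind paw. Paw volume is read by plethysmometer hourly to 6 h and at 24 h. Inhibition (%) = (Vc − Vt)/Vc × 100 on mean volume increase; mean ± SEM.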

[18] = Plasma concentration in ICR mouse at 5 mg/kg, iv after 6 hrs by HPLC/MS/MS analysis; assay type: ADME, organism-based; parameters: dose 5 mg/kg, route intravenous
[19] = Drug level in ICR mouse brain at 10 mg/kg, po after 1 hr by HPLC/MS/MS analysis; assay type: ADME, organism-based; parameters: dose 10 mg/kg, route oral; conditions: read-out: Drug uptake
[20] = Drug level in ICR mouse brain at 10 mg/kg, po after 4 hrs by HPLC/MS/MS analysis; assay type: ADME, organism-based; parameters: dose 10 mg/kg, route oral; conditions: read-out: Drug uptake
[21] = Plasma concentration in ICR mouse at 10 mg/kg, po after 1 hr by HPLC/MS/MS analysis; assay type: ADME, organism-based; parameters: dose 10 mg/kg, route oral
[22] = Drug level in ICR mouse brain at 10 mg/kg, po after 0.083 hrs by HPLC/MS/MS analysis; assay type: ADME, organism-based; parameters: dose 10 mg/kg, route oral; conditions: read-out: Drug uptake
[23] = Plasma concentration in ICR mouse at 10 mg/kg, po after 2 hrs by HPLC/MS/MS analysis; assay type: ADME, organism-based; parameters: dose 10 mg/kg, route oral
[24] = Plasma concentration in ICR mouse at 5 mg/kg, iv after 2 hrs by HPLC/MS/MS analysis; assay type: ADME, organism-based; parameters: dose 5 mg/kg, route intravenous
[25] = test system: Rattus norvegicus; assay: Antiinflammatory activity in Wistar albino rat assessed as inhibition of carrageenan-induced paw edema at 33.6 mg/kg, ig administered 1 hr before carrageenan challenge measured after 1 to 24 hrs post carrageenan challenge by plethysmometer; assay type: functional, organism-based; outline: as §2
[26] = Plasma concentration in ICR mouse at 10 mg/kg, po after 4 hrs by HPLC/MS/MS analysis; assay type: ADME, organism-based; parameters: dose 10 mg/kg, route oral
[27] = test system: Nucleic Acid; assay: Ratio of drug level in brain to plasma in ICR mouse at 5 mg/kg, iv after 0.083 hrs by HPLC/MS/MS analysis; assay type: ADME, organism-based; parameters: dose 5 mg/kg, route intravenous
[28] = Plasma concentration in ICR mouse at 5 mg/kg, iv after 8 hrs by HPLC/MS/MS analysis; assay type: ADME, organism-based; parameters: dose 5 mg/kg, route intravenous
[29] = AUC (0 to t) in ICR mouse at 5 mg/kg, iv; assay type: ADME, organism-based; parameters: dose 5 mg/kg, route intravenous; conditions: plasma; outline: as §1
[30] = Mean residence time (0 to infinity) in ICR mouse at 5 mg/kg, iv; assay type: ADME, organism-based; parameters: dose 5 mg/kg, route intravenous; conditions: in vivo; outline: as §1
[31] = Plasma concentration in ICR mouse at 5 mg/kg, iv after 0.5 hrs by HPLC/MS/MS analysis; assay type: ADME, organism-based; parameters: dose 5 mg/kg, route intravenous
[32] = AUC (0 to infinity) in ICR mouse at 5 mg/kg, iv; assay type: ADME, organism-based; parameters: time infinity, dose 5 mg/kg, route intravenous; conditions: plasma; outline: as §1
[33] = Drug level in ICR mouse brain at 5 mg/kg, iv after 0.25 hrs by HPLC/MS/MS analysis; assay type: ADME, organism-based; parameters: dose 5 mg/kg, route intravenous; conditions: read-out: Drug uptake
[34] = Mean residence time (0 to infinity) in ICR mouse at 10 mg/kg, po; assay type: ADME, organism-based; parameters: dose 10 mg/kg, route oral; conditions: in vivo; outline: as §1
[35] = AUC (0 to t) in ICR mouse at 10 mg/kg, po; assay type: ADME, organism-based; parameters: dose 10 mg/kg, route oral; conditions: plasma; outline: as §1
[36] = test system: Nucleic Acid; assay: Ratio of drug level in brain to plasma in ICR mouse at 5 mg/kg, iv after 0.5 hrs by HPLC/MS/MS analysis; assay type: ADME, organism-based; parameters: dose 5 mg/kg, route intravenous
[37] = Drug level in ICR mouse brain at 5 mg/kg, iv after 1 hr by HPLC/MS/MS analysis; assay type: ADME, organism-based; parameters: dose 5 mg/kg, route intravenous; conditions: read-out: Drug uptake
[38] = Tmax in ICR mouse at 10 mg/kg, po; assay type: ADME, organism-based; parameters: dose 10 mg/kg, route oral; conditions: in vivo
[39] = Drug level in ICR mouse brain at 10 mg/kg, po after 0.25 hrs by HPLC/MS/MS analysis; assay type: ADME, organism-based; parameters: dose 10 mg/kg, route oral; conditions: read-out: Drug uptake
[40] = test system: Nucleic Acid; assay: Ratio of drug level in brain to plasma in ICR mouse at 10 mg/kg, po after 0.5 hrs by HPLC/MS/MS analysis; assay type: ADME, organism-based; parameters: dose 10 mg/kg, route oral
[41] = Drug level in ICR mouse brain at 10 mg/kg, po after 0.5 hrs by HPLC/MS/MS analysis; assay type: ADME, organism-based; parameters: dose 10 mg/kg, route oral; conditions: read-out: Drug uptake
[42] = Plasma concentration in ICR mouse at 10 mg/kg, po after 6 hrs by HPLC/MS/MS analysis; assay type: ADME, organism-based; parameters: dose 10 mg/kg, route oral
[43] = test system: Nucleic Acid; assay: Ratio of drug level in brain to plasma in ICR mouse at 5 mg/kg, iv after 2 hrs by HPLC/MS/MS analysis; assay type: ADME, organism-based; parameters: dose 5 mg/kg, route intravenous
[44] = Drug level in ICR mouse brain at 10 mg/kg, po after 2 hrs by HPLC/MS/MS analysis; assay type: ADME, organism-based; parameters: dose 10 mg/kg, route oral; conditions: read-out: Drug uptake
[45] = Plasma concentration in ICR mouse at 5 mg/kg, iv after 0.25 hrs by HPLC/MS/MS analysis; assay type: ADME, organism-based; parameters: dose 5 mg/kg, route intravenous

CC(C)Cc1ccc([C@H](CF)C(=O)O)cc1
concentration at 0.5 h [1]: 523 ng/g
Cmax [2]: 31600 ng/mL
concentration at 2 h [3]: 64.9 ng/g
Tmax [4]: 4.8 min
Cmax [5]: 42100 ng/mL
bioavailability [6]: 108%
concentration at 0.083 h [7]: 982 ng/g
concentration at 8 h [8]: 42.4 ng/mL
BPR [9]: 0.042 mL/g
concentration at 4 h [10]: 206 ng/mL
BPR [11]: 0.025 mL/g
AUC(0-inf) [12]: 50200 ng·h/mL
concentration at 0.5 h [13]: 28500 ng/mL
concentration at 0.083 h [14]: 31600 ng/mL
concentration at 0.083 h [15]: 41800 ng/mL
concentration at 0.25 h [16]: 42100 ng/mL
inhibition [17]: Active
concentration at 6 h [18]: 130 ng/mL
concentration at 1 h [19]: 516 ng/g
concentration at 4 h [20]: 24.7 ng/g
concentration at 1 h [21]: 20900 ng/mL
concentration at 0.083 h [22]: 1160 ng/g
concentration at 2 h [23]: 5310 ng/mL
concentration at 2 h [24]: 2240 ng/mL
inhibition [25]: Active
concentration at 4 h [26]: 792 ng/mL
BPR [27]: 0.031 mL/g
concentration at 8 h [28]: 45.3 ng/mL
AUC(0-t) [29]: 23300 ng·h/mL
MRT inf [30]: 49.8 min
concentration at 0.5 h [31]: 13700 ng/mL
AUC(0-inf) [32]: 23300 ng·h/mL
concentration at 0.25 h [33]: 759 ng/g
MRT inf [34]: 57 min
AUC(0-t) [35]: 50200 ng·h/mL
BPR [36]: 0.038 mL/g
concentration at 1 h [37]: 232 ng/g
Tmax [38]: 15 min
concentration at 0.25 h [39]: 1270 ng/g
BPR [40]: 0.035 mL/g
concentration at 0.5 h [41]: 950 ng/g
concentration at 6 h [42]: 102 ng/mL
BPR [43]: 0.032 mL/g
concentration at 2 h [44]: 162 ng/g
concentration at 0.25 h [45]: 18000 ng/mL
